From ChEMBL document CHEMBL2086284, “(Z)-1-aryl-3-arylamino-2-propen-1-ones, highly active stimulators of tubulin polymerization: synthesis, structure-activity relationship (SAR), tubulin polymerization, and cell growth inhibition studies” (J Med Chem, 2012)

Key:
DU-145 = assay: Cytotoxicity against androgen receptor-deficient human DU145 cells after 96 hrs by trypan blue exclusion assay; assay type: functional, cell-based; conditions: DU-145, 96 h
Procedure, shortened: (§1)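 Cells grown in DMEM or RPMI with 10% FBS and penicillin-streptomycin. Seeded at 1.0 × 10^5 cells/mL/well in 6-well dishes; compounds were added 24 h later at various concentrations. Viable cells were counted by trypan blue exclusion from duplicate wells after 96 h of treatment, giving a dose-response endpoint.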

K562 = assay: Cytotoxicity against human K562 cells after 96 hrs by trypan blue exclusion assay; assay type: functional, cell-based; conditions: K562, 96 h; procedure, shortened: as §1

SMILES | IC50 (DU-145) | IC50 (K562)
COc1cc(OC)c(N/C=C\C(=O)c2cc(OC)c(OC)c(OC)c2)c(OC)c1 | 75 µM | 50 µM
COc1cc(OC)c(C(=O)/C=C\Nc2ccc(Cl)cc2)c(OC)c1 | 25 µM | 25 µM
COc1cc(C(=O)/C=C\Nc2ccccc2O)cc(OC)c1OC | 0.25 µM | 0.5 µM
COc1cc(OC)c(N/C=C\C(=O)c2c(OC)cc(OC)cc2OC)c(OC)c1 | 75 µM | 50 µM
COc1cc(C(=O)/C=C\Nc2cccc3cc[nH]c23)cc(OC)c1OC | 2.5 µM | 2.5 µM
COc1cc(C(=O)/C=C\Nc2ccc3[nH]ccc3c2)c(Br)c(OC)c1OC | 0.15 µM | 0.2 µM
COc1cc(C(=O)/C=C\Nc2ccc(Cl)cc2)cc(OC)c1OC | 0.5 µM | 0.25 µM
COc1cc(C(=O)/C=C\Nc2ccc(OC(F)(F)F)cc2)cc(OC)c1OC | 3 µM | 20 µM
COc1ccc(N/C=C\C(=O)c2c(OC)cc(OC)cc2OC)cc1 | 75 µM | 75 µM
COc1cc(N/C=C\C(=O)c2cc(OC)c(OC)c(OC)c2)cc(OC)c1OC | 40 µM | 25 µM
COc1cc(C(=O)/C=C\Nc2ccc3[nH]c(C)cc3c2)cc(OC)c1OC | 0.6 µM | 0.75 µM
COc1ccc(N/C=C\C(=O)c2cc(OC)c(OC)c(OC)c2Br)cc1 | 0.2 µM | 0.25 µM
COc1cc(C(=O)/C=C\Nc2cnc3ccccc3c2)cc(OC)c1OC | 0.5 µM | 0.75 µM
COc1ccc(N/C=C\C(=O)c2cc(OC)c(OC)c(OC)c2[N+](=O)[O-])cc1 | 0.6 µM | 0.6 µM
COc1ccc(N/C=C\C(=O)c2ccc(OC)cc2)cc1 | 75 µM | 100 µM
COc1cc(C(=O)/C=C\Nc2ccccc2O)c(Br)c(OC)c1OC | 0.25 µM | 0.2 µM
COc1ccc(N/C=C\C(=O)c2cc(OC)c(OC)c(OC)c2)cc1 | 0.5 µM | 0.5 µM
COc1ccc(N/C=C\C(=O)c2cc(OC)c(OC)c(OC)c2)cc1Cl | 0.2 µM | 0.25 µM
